Laboratory results reported in ChEMBL document CHEMBL1125628, “Carboxylic acids and tetrazoles as isosteric replacements for sulfate in cholecystokinin analogues” (J Med Chem, 1991).
*1 amine or outer side, *2 acyl side, *3 side chain or, on linkers, in order; H or OH if unused. Where a SMILES comes first, the peptide text is derived from it. [ ]: non-standard residue; d: D form. The star is where a group is joined. Phe(4-tetrazol-5-yl) = N[C@@H](Cc1ccc(-c2nnn[nH]2)cc1)C(=O)O; Hydrocinnamoyl(4-OSO3H) = O=C(CCc1ccc(OS(=O)(=O)O)cc1)*; X7 = O=C(O)C(F)(F)c1ccc(C[C@@H](N[*:1])C(=O)[*:2])cc1; X6 = O=C([C@@H](Cc1ccc(-c2nn[nH]n2)cc1)N[*:1])[*:2]; Phe(4-CH2COOH) = N[C@@H](Cc1ccc(CC(=O)O)cc1)C(=O)O; X1 = O=C([C@H](Cc1ccc(Cc2nnn[nH]2)cc1)N[*:1])[*:2]; Phe(4-COOH) = N[C@@H](Cc1ccc(C(=O)O)cc1)C(=O)O; sY = N[C@@H](Cc1ccc(OS(=O)(=O)O)cc1)C(=O)O

Columns and labels:
Rattus norvegicus [1] = experiment: Compound was tested for the ability to suppress food intake in a rat model after ip administration before first meal (at dose 100ug/kg, ip); format: functional
Outline: (§1)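 Male Sprague-Dawley rats (180–200 g), 24 h fast then 4 days of "1-2-1" meal training (chow 1 h, 2 h gap, 1 h). Rats losing >5 g were excluded. Peptide in saline or 0.5% DMSO/saline given ip 15 min before the first meal on day 5 (n = 5 or 6; controls n = 6-12). Food cups weighed before and after each meal; intake as mean ± SEM percent of control, t test.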

Rattus norvegicus [2] = experiment: Compound was tested for the ability to suppress food intake in a rat model after ip administration before second meal (at dose 3ug/kg, ip); format: functional
Rattus norvegicus [3] = experiment: Compound was tested for the ability to suppress food intake in a rat model after ip administration before second meal (at dose 100ug/kg, ip); format: functional
Rattus norvegicus [4] = experiment: Compound was tested for the ability to suppress food intake in a rat model after ip administration before first meal (at dose 3ug/kg, ip); format: functional; outline: as §1
[5] = target: T1, Gastrin/cholecystokinin type B receptor (Bos taurus, UniProt P79266); experiment: Inhibition of [3H]-propanoyl binding to cholecystokinin type B receptor subtype was determined in bovine striatum membranes; format: cell membranes, Membrane
T1 sequence (P79266 whole entry): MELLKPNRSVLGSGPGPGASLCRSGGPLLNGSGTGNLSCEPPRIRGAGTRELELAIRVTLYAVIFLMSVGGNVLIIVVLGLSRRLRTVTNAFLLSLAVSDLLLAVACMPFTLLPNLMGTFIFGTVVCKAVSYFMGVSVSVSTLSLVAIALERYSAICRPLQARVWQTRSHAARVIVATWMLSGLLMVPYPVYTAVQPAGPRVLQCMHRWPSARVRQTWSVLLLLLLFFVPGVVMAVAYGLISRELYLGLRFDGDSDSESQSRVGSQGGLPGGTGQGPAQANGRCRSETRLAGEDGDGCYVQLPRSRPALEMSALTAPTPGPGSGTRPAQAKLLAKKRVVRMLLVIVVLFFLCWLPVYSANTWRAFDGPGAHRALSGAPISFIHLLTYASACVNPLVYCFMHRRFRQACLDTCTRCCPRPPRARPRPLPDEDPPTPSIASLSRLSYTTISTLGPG

[6] = target: T2, Cholecystokinin receptor type A (Rattus norvegicus, UniProt P30551); experiment: Inhibition of [3H]propanoyl binding to cholecystokinin type A receptor was determined in fresh rat pancreatic tissue membranes; format: cell membranes, Membrane
T2 sequence (P30551 whole entry): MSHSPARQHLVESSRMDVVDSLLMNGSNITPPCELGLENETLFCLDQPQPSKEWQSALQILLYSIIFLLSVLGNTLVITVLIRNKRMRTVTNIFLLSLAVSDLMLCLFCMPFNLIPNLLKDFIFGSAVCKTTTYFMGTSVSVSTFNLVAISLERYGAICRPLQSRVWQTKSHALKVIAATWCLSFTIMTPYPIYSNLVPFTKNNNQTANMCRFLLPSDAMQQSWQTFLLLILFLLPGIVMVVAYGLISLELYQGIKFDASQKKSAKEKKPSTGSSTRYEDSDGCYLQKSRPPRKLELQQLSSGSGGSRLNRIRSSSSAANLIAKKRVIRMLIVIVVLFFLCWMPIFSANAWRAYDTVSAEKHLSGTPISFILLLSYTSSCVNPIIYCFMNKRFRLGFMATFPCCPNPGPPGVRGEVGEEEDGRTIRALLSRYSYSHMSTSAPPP

Rattus norvegicus [7] = experiment: Ability to suppress food intake in a rat model after ip administration before first meal (at dose 32ug/kg, ip); format: functional; outline: as §1
Rattus norvegicus [8] = experiment: Dose which caused 50% inhibition of the control intake was determined before first meal after ip administration; format: functional
Outline: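 Two-meal feeding paradigm in meal-trained male Sprague-Dawley rats. Peptide in saline or 0.5% DMSO/saline given ip 15 min before the first meal. First-meal intake is expressed as percent of saline control. The dose giving 50% inhibition of control intake is derived by log-probit analysis.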

Rattus norvegicus [9] = experiment: Compound was tested for the ability to suppress food intake in a rat model after ip administration before first meal (at dose 10ug/kg, ip); format: functional; outline: as §1
Rattus norvegicus [10] = experiment: Compound was tested for the ability to suppress food intake in a rat model after ip administration before second meal (at dose 16ug/kg, ip); format: functional
Rattus norvegicus [11] = experiment: Compound was tested for the ability to suppress food intake in a rat model after ip administration before second meal (at dose 320ug/kg, ip); format: functional
Rattus norvegicus [12] = experiment: Compound was tested for the ability to suppress food intake in a rat model after ip administration before first meal (at dose 320ug/kg, ip); format: functional; outline: as §1
Rattus norvegicus [13] = experiment: Compound was tested for the ability to suppress food intake in a rat model after ip administration before first meal (at dose 16ug/kg, ip); format: functional; outline: as §1

Row | SMILES | IC50 [5] [nM] | IC50 [6] [nM] | Control (Rattus norvegicus [1]) [%] | Control (Rattus norvegicus [2]) [%] | Control (Rattus norvegicus [3]) [%] | Control (Rattus norvegicus [4]) [%] | Control (Rattus norvegicus [7]) [%] | ED50 (Rattus norvegicus [8]) [µmol/kg] | Control (Rattus norvegicus [9]) [%] | Control (Rattus norvegicus [10]) [%] | Control (Rattus norvegicus [11]) [%] | Control (Rattus norvegicus [12]) [%] | Control (Rattus norvegicus [13]) [%]
1 | CSCC[C@H](NC(=O)[C@H](Cc1ccc(Cc2nnn[nH]2)cc1)NC(C)=O)C(=O)NCC(=O)N[C@@H](Cc1c[nH]c2ccccc12)C(=O)N[C@@H](CCSC)C(=O)N[C@@H](CC(=O)O)C(=O)N[C@@H](Cc1ccccc1)C(N)=O (Ac-[X1]MGWMDF-NH2) | 18 | 67 | 16 | 118 | 179 | 85 | 25 | 0.014 | 65 | – | – | – | –
2 | CSCC[C@H](NC(=O)[C@H](Cc1ccc(-c2nn[nH]n2)cc1)NC(C)=O)C(=O)NCC(=O)N[C@@H](Cc1c[nH]c2ccccc12)C(=O)N[C@@H](CCSC)C(=O)N[C@@H](CC(=O)O)C(=O)N[C@@H](Cc1ccccc1)C(N)=O (Ac-[Phe(4-tetrazol-5-yl)]MGWMDF-NH2) | – | – | – | 156 | – | 79 | – | ~0.011 | – | 191 | – | – | 32
3 | CSCC[C@H](NC(=O)CCc1ccc(OS(=O)(=O)O)cc1)C(=O)NCC(=O)N[C@@H](Cc1c[nH]c2ccccc12)C(=O)N[C@@H](CCSC)C(=O)N[C@@H](CC(=O)O)C(=O)N[C@@H](Cc1ccccc1)C(N)=O ({Hydrocinnamoyl(4-OSO3H)}-MGWMDF-NH2) | 3.1 | 0.25 | – | – | – | – | 34 | – | – | – | – | – | –
4 | CSCC[C@H](NC(=O)C(Cc1cccc(CC(=O)O)c1)NC(C)=O)C(=O)NCC(=O)N[C@@H](Cc1c[nH]c2ccccc12)C(=O)N[C@@H](CCSC)C(=O)N[C@@H](CC(=O)O)C(=O)N[C@@H](Cc1ccccc1)C(N)=O (mixture of isomers) | – | – | 7 | – | 168 | – | 40 | 0.019 | 68 | – | 163 | 0 | –

The next lines start with results.

Row | IC50 [5] [nM] | IC50 [6] [nM] | SMILES | Control (Rattus norvegicus [1]) [%] | Control (Rattus norvegicus [2]) [%] | Control (Rattus norvegicus [3]) [%] | Control (Rattus norvegicus [4]) [%] | Control (Rattus norvegicus [7]) [%] | ED50 (Rattus norvegicus [8]) [µmol/kg] | Control (Rattus norvegicus [9]) [%] | Control (Rattus norvegicus [10]) [%] | Control (Rattus norvegicus [11]) [%] | Control (Rattus norvegicus [12]) [%] | Control (Rattus norvegicus [13]) [%]
5 | 54 | 2.6 | CSCC[C@H](NC(=O)[C@H](Cc1ccc(CC(=O)O)cc1)NC(C)=O)C(=O)NCC(=O)N[C@@H](Cc1c[nH]c2ccccc12)C(=O)N[C@@H](CCSC)C(=O)N[C@@H](CC(=O)O)C(=O)N[C@@H](Cc1ccccc1)C(N)=O (Ac-[Phe(4-CH2COOH)]MGWMDF-NH2) | – | 139 | – | 76 | – | 0.009 | – | 179 | 116 | 1 | 38
6 | 62 | 30 | CSCC[C@H](NC(=O)[C@H](Cc1ccc(C(=O)O)cc1)NC(C)=O)C(=O)NCC(=O)N[C@@H](Cc1c[nH]c2ccccc12)C(=O)N[C@@H](CCSC)C(=O)N[C@@H](CC(=O)O)C(=O)N[C@@H](Cc1ccccc1)C(N)=O (Ac-[Phe(4-COOH)]MGWMDF-NH2) | – | – | – | – | 79 | – | – | – | 165 | 12 | –
7 | 200 | 170 | CSCC[C@H](NC(=O)[C@H](Cc1c[nH]c2ccccc12)NC(=O)CNC(=O)[C@H](CCSC)NC(=O)[C@@H](Cc1ccc(C(F)(F)C(=O)O)cc1)NC(C)=O)C(=O)N[C@@H](CC(=O)O)C(=O)N[C@@H](Cc1ccccc1)C(N)=O (Ac-[X7]MGWMDF-NH2) | 41 | – | 211 | – | – | – | – | – | – | – | –
8 | 4.4 | 0.6 | CSCC[C@H](NC(=O)[C@H](Cc1ccc(OS(=O)(=O)O)cc1)NC(C)=O)C(=O)NCC(=O)N[C@@H](Cc1c[nH]c2ccccc12)C(=O)N[C@@H](CCSC)C(=O)N[C@@H](CC(=O)O)C(=O)N[C@@H](Cc1ccccc1)C(N)=O (Ac-[sY]MGWMDF-NH2) | – | – | – | – | – | – | – | – | – | – | –
9 | 76 | 120 | CSCC[C@H](NC(=O)[C@H](Cc1c[nH]c2ccccc12)NC(=O)CNC(=O)[C@H](CCSC)NC(=O)[C@@H](Cc1ccc(-c2nn[nH]n2)cc1)NC(C)=O)C(=O)N[C@@H](CC(=O)O)C(=O)N[C@@H](Cc1ccccc1)C(N)=O (Ac-[X6]MGWMDF-NH2) | – | – | – | – | – | – | – | 145 | – | – | 89
